# Assay: Toxicity liver stage against HepG2, at 10uM
# Assay type: cell-based
# Set-up: test concentration 10 uM, cell line HepG2-A16-CD81EGFP
# Conditions: human, HepG2-A16-CD81EGFP cells; read-out: INHIBITION
# Procedure, shortened: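 Uninfected HepG2-A16-CD81EGFP cells, 3 × 10^3 per well, 1536-well, plated on prespotted compound at 10 μM final, parasite-free screening media added to match infected plates; puromycin 10 μM positive, DMSO 0.5% negative; run in parallel with 48 h PbLuc assay at 37 °C, 5% CO2; viability by CellTiter-Glo luminescence, normalized to controls.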
row,SMILES,cytotoxicity at 10 µM [%]
1,CNC(=O)CN([C@H]1C[C@H]2CCOC[C@H]2C1)S(=O)(=O)c1ccccc1,-1.63
2,OC[C@H]1CN2CCN(c3ccccn3)C[C@@H]2[C@@H]1c1ccccc1,-0.0603
3,CSc1ccc(C(=O)N2CC(=O)N(Cc3cccs3)CC(O)C2)cc1 (configuration not stated),2.31
4,O=C(CC1NC(N2CCc3ccccc3C2)=NC1=O)Nc1ccccc1 (configuration not stated),2.96
5,COCCn1ccc2c(NC(=O)C(C)C)cccc21,1.01
6,O=C(Nc1cc(C(F)(F)F)ccc1Cl)c1ccc(N2CCOCC2)nn1,-9.89
7,Cc1cc2cc(CNC(=O)c3cnn4c3OCCC4)ccc2[nH]1,6.59
8,COCC(=O)N1CCN(c2cc(-n3cccc3)nc(C)n2)CC1,-6.81
9,Cn1c(=O)[nH]c(=O)n2c(CC(=O)NCc3ccccc3)cnc12,7.77
10,CCOc1ccc(NC(=O)CN2CCN(c3nccn3C)CC2)cc1,4.05
11,O=C(NCC(Cc1cccc(F)c1)N1CCCC1=O)c1ccccc1 (configuration not stated),-12.2
12,O=C(CCn1ccc2cc(Br)ccc21)NCc1ccc(C(=O)O)cc1,-11.8
13,Cc1noc(C)c1CN1CCCC2(CCN(C(=O)CC3CC3)C2)C1 (configuration not stated),7.71
14,CCc1nc(NCCn2cccn2)c2c(n1)c(C)nn2C,5.97
15,CCC(C)NC(=O)c1nn(C)c(NC(=O)c2ccccc2OC)c1F (configuration not stated),-6.24
16,Cc1cc(C(=O)N(C)Cc2cccs2)nc(N2CCOCC2)n1,4.45
17,Cc1cccnc1NC(=O)C(C)Cn1nc(C(F)(F)F)cc1C (configuration not stated),5.89
18,Cn1ccnc1CNC(=O)CC1CCCCO1 (configuration not stated),1.24
19,CNC(=O)C1CN(C(=O)c2ccccc2)Cc2cn(C)nc21 (configuration not stated),-1.5
20,Cc1cnc(-c2nc(C3CCN(Cc4ccccc4C)CC3)no2)cn1,4.08
21,Cc1cccc(C2CCCN(S(=O)(=O)c3cccnc3)C2)n1 (configuration not stated),4.05
22,Cc1ccc(CN2CCC(c3cnccn3)CC2)s1,-0.64
23,Cc1cccc(CN2CCC(c3nnsc3S(C)(=O)=O)CC2)c1,1.86

row,SMILES,cytotoxicity at 10 µM [%]
1,CC(C)N1CCC(Cc2cncc(-c3cccc(C(=O)O)c3)n2)CC1,-20.8
2,Cc1cc(-c2cnn(CCNC(=O)c3cc[nH]n3)c2C2CC2)on1,-13.6
3,O=S(=O)(c1ccccc1)N1CCCC1c1cc[nH]n1 (configuration not stated),-6.58
4,Cc1[nH]ccc1C(=O)N1CCOCC12CCCC2,4.14
5,COc1cc2c(nn1)CCN(Cc1ncc(C(C)(C)C)o1)C2,-6.44
6,CN(CC(C)(CO)CO)C(=O)Nc1cc(F)cc(F)c1,0.669
7,CCCc1noc(C(C)N2CCN(CCn3ccccc3=O)CC2)n1 (configuration not stated),5.6
8,Cc1cnc(N2CCN(C(C)C(N)=O)CC2)nc1 (configuration not stated),0.399
9,COc1cc2c(cc1OC)CN(C(=O)NCC1CCCO1)CC2 (configuration not stated),-16
10,NCC(CO)Cc1ccc(OC(F)(F)F)cc1 (configuration not stated),8.65
11,CN(C)C1CCN(C(=O)C2SCCc3ccccc32)CC1 (configuration not stated),-4.67
12,O=S(=O)(CCN1CCN(c2ccccc2O)CC1)c1ccc(Br)cc1,10.7
13,Cc1cc(C2CCCN2Cc2ccc(S(=O)(=O)N3CCCC3)o2)on1 (configuration not stated),-11.9
14,CC(=O)N1CCN(C(=O)NCc2ccccc2Cn2ccnc2)CC1,0.243
15,CC(C)(O)CN1CCN(C(=O)c2cccn2Cc2ccncc2)CC1,-2.59
16,CCN(Cc1ccc2c(c1)OCO2)C(=O)c1ccc(=O)n(C)c1,15.9
17,Cn1ccnc1COc1ccc(COC(=O)C2CCCO2)cc1 (configuration not stated),-1.39
18,O=C(Cn1cnc(NC(=O)c2ccccn2)n1)NCc1ccccc1,9.97
19,O=C(CS(=O)(=O)C1CCCC1)NC1CCc2nccn2C1 (configuration not stated),-17
20,Cc1nnc(CN(C)CCOc2cccc(Cl)c2)o1,12.8
21,CCc1nnc2n1CCN(C(=O)c1cnc(-c3cccs3)s1)C2,-3.28
22,CCn1c(C)cc(C(=O)NCc2cccc(NS(C)(=O)=O)c2)c1C,-2.6
23,CC(C)N(CCNC(=O)c1ccc(S(=O)(=O)NC2CC2)cc1)C(C)C,-65.8

row,SMILES,cytotoxicity at 10 µM [%]
1,CN(C)CCN(Cc1ccccn1)C(=O)Nc1cccc(F)c1,8.94
2,O=C1OCCN1c1cccc(CNS(=O)(=O)Cc2ccc(F)cc2)c1,4.77
3,COCC1CCCN(C(=O)c2ccccc2NCc2cccnc2)C1 (configuration not stated),8.47
4,CNC(=O)c1ccc(-c2ccccc2)n1C,-1.6
5,O=C(NCCN1CCOCC1)Nc1cc(F)ccc1-n1cccn1,-14.9
6,CNC(=O)C(CCSC)NC(=O)c1ccc2ccccc2n1 (configuration not stated),-1.35
7,O=S(=O)(CC1CCCCC1)NCc1ccc(O)nc1,5.27
8,CCOC(C)C(=O)NCCNS(C)(=O)=O (configuration not stated),-5.29
9,CC(COCC(F)(F)F)NC(=O)c1ccc(-c2ccco2)[nH]c1=O (configuration not stated),-20.1
10,Cn1cc(NC(=O)Nc2ccccn2)cc(Cl)c1=O,-7.82
11,Cc1ncc(CNC(=O)c2oc3ccccc3c2CN(C)C)s1,13.5
12,c1coc(-c2nnc(CN3CCCC(CN4CCCCCC4)C3)o2)c1 (configuration not stated),-10.5
13,Cc1nc(C)n(CC2CCCN(Cc3nnc(C(C)(C)C)o3)C2)n1 (configuration not stated),-11
14,CC(=O)NCC[C@H]1CC(C)(C)Oc2ccccc21,-0.363
15,C=C(C)COc1cccc(C(=O)N(CC)Cc2nccn2C)c1,-4.69
16,CCNC(=O)[C@@H]1C[C@@H](NC(=O)c2ccc(C)s2)CN1Cc1ccccn1,-3.73
17,CNc1ncc(CN(C)C(=O)c2cccc(CC3CCNCC3)c2)cn1,-19.7
18,Cc1cc(CC(C)Nc2ncnc3cccc(F)c23)[nH]n1 (configuration not stated),26.4
19,Cc1nsc(NC(=O)NC2CCCOC2)n1 (configuration not stated),16
20,Cc1cccc(CN2C[C@@H](CN3CCCN(C)CC3)[C@@H](CO)C2)n1,-7.57
21,NCCc1nc(N(Cc2nccs2)C2CC2)c2ccccc2n1,-16.1
22,Cn1cc(CN2CCCN(CCCc3ccccc3)CC2)cn1,-50.8
23,CC(c1cccc(-c2ncccc2C#N)c1)N(C)C (configuration not stated),-5.4

row,SMILES,cytotoxicity at 10 µM [%]
1,CCCN1CCCC2(CCN(S(=O)(=O)c3cccnc3)C2)C1=O (configuration not stated),-2.3
2,Cc1ccc(CN(CCN(C)C)C(=O)Nc2cc(C(N)=O)ccc2C)s1,13.1
3,Cc1ccsc1CN(c1nc(CCN)nc2ccccc12)C1CC1,11.7
4,COc1ccc(NC2CCCN(Cc3cnc(N(C)C)s3)C2)cc1OC (configuration not stated),3.46
5,CC(C)=Cc1c(-c2ccccc2)ncn1CCS(C)(=O)=O,-3.15
6,Cc1ccc(-c2ccnc(NCC3(N(C)C)CCOCC3)n2)c(C)n1,13.1
7,O=C1CC2(CCN(C(=O)c3ccc4c(c3)CCCO4)C2)C(=O)N1 (configuration not stated),3.67
8,Cc1nc(O)cc(CN2C[C@H](NC(=O)C3CCC3)[C@@H](C3CC3)C2)n1,0.675
9,Cc1cc(=O)[nH]c(-c2cccc(CN3CCCN4CCCC4C3)c2)n1 (configuration not stated),1.46
10,N#Cc1c(SCCN2CCCCCC2)sc2c(O)cc(O)nc12,-10.5
11,CCC1(c2ccc(NS(=O)(=O)N(C)C)cc2)CCC(=O)NC1=O (configuration not stated),-7.19
12,Cc1nc(N2CCN(C(=O)c3ccccc3)CC2)c2cnn(C)c2n1,-11.5
13,Cc1noc(CN(C)Cc2ccc3c(c2)OCO3)n1,-13.2
14,Cc1noc(C)c1CN1CCC(N(C)Cc2nnc(C3CC3)n2C)C1 (configuration not stated),-4.03
15,Cc1nc(C)n(CC2CCCN(Cc3ccc(F)cc3C#N)C2)n1 (configuration not stated),-10.8
16,N#Cc1ccc(CCC(=O)N2CCCC(n3cncn3)C2)cc1 (configuration not stated),-7.79
17,Cc1nsc2ncc(C(=O)N3CCCC3c3cnn(C)c3)cc12 (configuration not stated),-1.8
18,Cn1cc(C(=O)N2CCCC2c2noc(C3CC3)n2)c2ccccc21 (configuration not stated),-0.249
19,CN1C(=O)Cc2cc(-c3csc(CCN4CCOC4=O)n3)ccc21,-11.5
20,CC(c1cc(F)ccc1F)N1CCN(Cc2nccn2C)CC1 (configuration not stated),-15.6
21,Cc1nn2cccnc2c1C(=O)N1CCCC(n2cccn2)C1 (configuration not stated),-35.9
22,Cc1ccc(C)c(S(=O)(=O)CCN2CCc3c(ncn3C)C2)c1,-12.5
23,Cc1cccnc1NC(=O)NCc1cccnc1OC(C)C,-8.75

row,SMILES,cytotoxicity at 10 µM [%]
1,Cc1cc(CN(Cc2cccs2)CC2CCCO2)on1 (configuration not stated),-10.1
2,O=C(Cc1ccc2c(c1)OCCO2)NCc1ccc(-n2cncn2)nc1,-20.5
3,OC(CN1CCCCCCC1)c1ccc(OC(F)(F)F)cc1 (configuration not stated),-11.2
4,CCc1ccc(C(=O)N2CCN(c3nc(C)cc(OC)n3)CC2)o1,-18.7
5,Cc1nc(C)n(C2CCCN(C(=O)Cc3n[nH]c4ccccc34)C2)n1 (configuration not stated),-11.7
6,CCn1cnnc1C1CCN(C(=O)c2ccc(C(=O)OC)s2)CC1,-8.16
7,Cc1ncc2c(n1)CN(CC(=O)Nc1nncs1)CC2,-10.8
8,CCc1nnc2n1CCN(Cc1ccc3c(c1)OCCO3)C2,-6.61
9,Cc1c(C(=O)N2CCCC2c2cnn(C)c2)nnn1-c1ccccc1 (configuration not stated),-11.4
10,Cc1ccc(Cl)cc1N1CCC(CNC(=O)CCn2ccnn2)C1 (configuration not stated),-5.72
11,CCc1nc(CC(=O)N2CCn3c(nnc3C(C)C)C2)cs1,-6.72
12,CC(C)c1nc2n(n1)CC(NCc1nnc(C(C)C)o1)CC2 (configuration not stated),-4.13
13,Cc1cnn(CC2CCCN2C(=O)c2cc3ccccc3[nH]2)c1 (configuration not stated),-0.433
14,CCc1cc(C(F)(F)F)n2nc(C3CCCN3C3CCSCC3)cc2n1 (configuration not stated),3.81
15,CCn1cc2c(n1)CN(CC1CC1)CC2COCC1CC1 (configuration not stated),-1.26
16,CCS(=O)(=O)N1CCc2c(nc(C3CCCN3)nc2NC)C1 (configuration not stated),-10.2
17,NCC(=O)N1CCCC(c2ccnc(Nc3cnccn3)n2)C1 (configuration not stated),2.66
18,NCC1CCCCN1C(=O)Cc1cccc(Cl)c1 (configuration not stated),-5.36
19,CCOCC1CN(C(=O)c2cccn2C)Cc2cnn(CC3CC3)c21 (configuration not stated),8.37
20,CN(C)C(=O)CN1C[C@H]2CC[C@@H](C1)N(Cc1ccc(Cl)cc1Cl)C2,-10.2

# — ChEMBL document CHEMBL4513216, “Probing the Open Global Health Chemical Diversity Library for Multistage-Active Starting Points for Next-Generation Antimalarials” (ACS Infect Dis, 2020)
